ChEMBL document CHEMBL1157684, “2-Thienyl-4-furyl-6-aryl pyridine derivatives: synthesis, topoisomerase I and II inhibitory activity, cytotoxicity, and structure-activity relationship study” (Bioorg Med Chem, 2010)
Counter-ions that a name gives are not always drawn. Active and inactive are the calls of the source. The calls are words filed in the database; no cut-off is given here.

test system: HeLa; assay: Cytotoxicity against human HeLa cells after 4 days by ELISA reader assay; type: functional, cell-based; details: 96 h
Summary of the method: (§1)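 Cells grown per supplier, seeded at 2–4 × 10⁴ per well, left overnight in medium with 10% FBS at 37 °C under 5% CO₂, then exposed to compounds. WST (cell counting kit-8) reagent added for a further 4 h, absorbance read at 450 nm. IC50 from four-parameter logistic fit; mean ± S.D. of three experiments, each in triplicate.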

SMILES | IC50 [µM]
Cc1ccsc1-c1cc(-c2ccco2)cc(-c2ccccc2Cl)n1 | 24
Clc1cccc(-c2cc(-c3ccc(Cl)o3)cc(-c3ccc(Cl)s3)n2)c1 | 25.2
Cc1ccc(-c2cc(-c3ccc(Cl)o3)cc(-c3ccc(Cl)s3)n2)cc1 | > 50
Cc1ccsc1-c1cc(-c2ccoc2)cc(-c2ccco2)n1 | 30.5
Cc1ccsc1-c1cc(-c2ccoc2)cc(-c2ccc(Cl)cc2)n1 | 17.4
Cc1ccsc1-c1cc(-c2ccc(Cl)o2)cc(-c2cccnc2)n1 | > 50
Cc1ccsc1-c1cc(-c2ccc(Cl)o2)cc(-c2ccc(Cl)cc2)n1 | 29.3
Clc1ccc(-c2cc(-c3ccco3)cc(-c3ccc(Cl)s3)n2)cc1 | 17
Cc1ccsc1-c1cc(-c2ccc(Cl)o2)cc(-c2ccco2)n1 | 22.2
Cc1ccsc1-c1cc(-c2ccc(Cl)o2)cc(-c2cccc(Cl)c2)n1 | 24.8

target: DNA topoisomerase 2-alpha (Homo sapiens) (UniProt P11388); assay: Inhibition of human DNA topoisomerase 2alpha-mediated relaxation of supercoiled pBR322 DNA at 100 uM after 30 mins by agarose gel electrophoresis; details: not given
Summary of the method: (§2)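 Human topo IIα (1 unit) with 200 ng supercoiled pBR322, 30 min at 30 °C in 10 mM Tris–HCl pH 7.9, 50 mM NaCl, 50 mM KCl, 5 mM MgCl2, 1 mM EDTA, 1 mM ATP plus BSA. Products run on 1% agarose in TAE at 25 V for 4 h, ethidium-stained, supercoiled DNA quantified under UV.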

Chain of DNA topoisomerase 2-alpha (Homo sapiens) (P11388 whole entry): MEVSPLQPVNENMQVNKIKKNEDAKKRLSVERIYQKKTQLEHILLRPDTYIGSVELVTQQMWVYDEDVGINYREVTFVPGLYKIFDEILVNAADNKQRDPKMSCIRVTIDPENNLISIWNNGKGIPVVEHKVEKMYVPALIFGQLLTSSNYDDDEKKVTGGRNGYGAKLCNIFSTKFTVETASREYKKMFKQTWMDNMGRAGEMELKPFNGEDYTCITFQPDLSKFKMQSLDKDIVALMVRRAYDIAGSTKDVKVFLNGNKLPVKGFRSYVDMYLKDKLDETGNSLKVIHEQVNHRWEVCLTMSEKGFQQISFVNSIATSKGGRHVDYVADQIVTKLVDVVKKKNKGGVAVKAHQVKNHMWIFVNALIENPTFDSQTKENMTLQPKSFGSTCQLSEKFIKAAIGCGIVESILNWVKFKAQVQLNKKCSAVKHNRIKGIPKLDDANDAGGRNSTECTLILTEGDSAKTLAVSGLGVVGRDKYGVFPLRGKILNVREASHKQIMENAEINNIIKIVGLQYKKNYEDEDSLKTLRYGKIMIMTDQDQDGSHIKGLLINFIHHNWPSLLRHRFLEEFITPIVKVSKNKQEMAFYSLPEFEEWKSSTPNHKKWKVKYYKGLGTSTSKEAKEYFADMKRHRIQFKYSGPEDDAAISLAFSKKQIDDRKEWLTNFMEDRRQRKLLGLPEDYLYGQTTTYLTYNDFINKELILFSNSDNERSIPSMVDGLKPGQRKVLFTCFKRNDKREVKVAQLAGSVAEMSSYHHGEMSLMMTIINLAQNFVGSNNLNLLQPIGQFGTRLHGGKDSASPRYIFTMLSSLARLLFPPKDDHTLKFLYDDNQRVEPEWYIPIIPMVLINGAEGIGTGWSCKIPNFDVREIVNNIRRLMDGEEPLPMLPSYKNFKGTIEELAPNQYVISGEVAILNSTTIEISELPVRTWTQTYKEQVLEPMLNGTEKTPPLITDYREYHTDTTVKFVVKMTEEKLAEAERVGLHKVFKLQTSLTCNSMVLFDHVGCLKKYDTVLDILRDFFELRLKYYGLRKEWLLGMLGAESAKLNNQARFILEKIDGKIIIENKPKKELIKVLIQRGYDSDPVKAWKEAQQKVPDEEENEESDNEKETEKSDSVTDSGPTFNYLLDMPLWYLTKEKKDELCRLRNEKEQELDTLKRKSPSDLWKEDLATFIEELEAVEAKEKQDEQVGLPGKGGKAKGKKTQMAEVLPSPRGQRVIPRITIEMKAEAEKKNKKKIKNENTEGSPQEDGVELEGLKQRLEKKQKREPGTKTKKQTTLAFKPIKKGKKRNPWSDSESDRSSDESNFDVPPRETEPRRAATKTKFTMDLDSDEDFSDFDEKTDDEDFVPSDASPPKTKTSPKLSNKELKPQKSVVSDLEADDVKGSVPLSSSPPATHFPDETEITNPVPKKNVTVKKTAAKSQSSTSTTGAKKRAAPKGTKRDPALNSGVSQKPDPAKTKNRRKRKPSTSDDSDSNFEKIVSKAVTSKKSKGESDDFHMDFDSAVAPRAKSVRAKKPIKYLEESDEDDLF

inhibition [%] | SMILES
53.8 | Clc1cccc(-c2cc(-c3ccc(Cl)o3)cc(-c3ccc(Cl)s3)n2)c1
58.6 | Cc1ccc(-c2cc(-c3ccc(Cl)o3)cc(-c3ccc(Cl)s3)n2)cc1
57.2 | Cc1ccsc1-c1cc(-c2ccc(Cl)o2)cc(-c2cccnc2)n1
59.8 | Cc1ccsc1-c1cc(-c2ccc(Cl)o2)cc(-c2ccc(Cl)cc2)n1
53.3 | Clc1ccc(-c2cc(-c3ccco3)cc(-c3ccc(Cl)s3)n2)cc1
61.1 | Cc1ccsc1-c1cc(-c2ccc(Cl)o2)cc(-c2ccco2)n1
51.5 | Cc1ccsc1-c1cc(-c2ccc(Cl)o2)cc(-c2cccc(Cl)c2)n1

Continued, compound first:

SMILES | inhibition [%]
Cc1ccsc1-c1cc(-c2ccco2)cc(-c2ccccc2Cl)n1 | 33.2
Cc1ccsc1-c1cc(-c2ccoc2)cc(-c2ccco2)n1 | 59.9
Cc1ccsc1-c1cc(-c2ccoc2)cc(-c2ccc(Cl)cc2)n1 | 33.8

test system: MCF7; assay: Cytotoxicity against human MCF7 cells after 4 days by ELISA reader assay; type: functional, cell-based; details: MCF7, 96 h; summary of the method: as §1

SMILES | IC50 [µM]
CC[C@@]1(O)C(=O)OCc2c1cc1n(c2=O)Cc2cc3ccccc3nc2-1 [CAMPTOTHECIN] | 0.06
Cc1ccsc1-c1cc(-c2ccco2)cc(-c2ccccc2Cl)n1 | 14.2
Clc1cccc(-c2cc(-c3ccc(Cl)o3)cc(-c3ccc(Cl)s3)n2)c1 | 15.1
Cc1ccc(-c2cc(-c3ccc(Cl)o3)cc(-c3ccc(Cl)s3)n2)cc1 | 3.04
Cc1ccsc1-c1cc(-c2ccoc2)cc(-c2ccco2)n1 | 18.2
Cc1ccsc1-c1cc(-c2ccoc2)cc(-c2ccc(Cl)cc2)n1 | 20.3
Cc1ccsc1-c1cc(-c2ccc(Cl)o2)cc(-c2cccnc2)n1 | 5.81
Cc1ccsc1-c1cc(-c2ccc(Cl)o2)cc(-c2ccc(Cl)cc2)n1 | 15.3
Clc1ccc(-c2cc(-c3ccco3)cc(-c3ccc(Cl)s3)n2)cc1 | 1.52
Cc1ccsc1-c1cc(-c2ccc(Cl)o2)cc(-c2ccco2)n1 | 5.57
Cc1ccsc1-c1cc(-c2ccc(Cl)o2)cc(-c2cccc(Cl)c2)n1 | 18.8

test system: HCT-15; assay: Cytotoxicity against human HCT15 cells after 4 days by ELISA reader assay; type: functional, cell-based; details: HCT-15, 96 h; summary of the method: as §1

SMILES | IC50 [µM]
CC[C@@]1(O)C(=O)OCc2c1cc1n(c2=O)Cc2cc3ccccc3nc2-1 [CAMPTOTHECIN] | 0.76
Cc1ccsc1-c1cc(-c2ccco2)cc(-c2ccccc2Cl)n1 | 0.54
Clc1cccc(-c2cc(-c3ccc(Cl)o3)cc(-c3ccc(Cl)s3)n2)c1 | > 50
Cc1ccc(-c2cc(-c3ccc(Cl)o3)cc(-c3ccc(Cl)s3)n2)cc1 | > 50
Cc1ccsc1-c1cc(-c2ccoc2)cc(-c2ccco2)n1 | 0.64
Cc1ccsc1-c1cc(-c2ccoc2)cc(-c2ccc(Cl)cc2)n1 | 2.99
Cc1ccsc1-c1cc(-c2ccc(Cl)o2)cc(-c2cccnc2)n1 | > 50
Cc1ccsc1-c1cc(-c2ccc(Cl)o2)cc(-c2ccc(Cl)cc2)n1 | 30.3
COc1cccc2c1C(=O)c1c(O)c3c(c(O)c1C2=O)C[C@@](O)(C(=O)CO)C[C@@H]3O[C@H]1C[C@H](N)[C@H](O)[C@H](C)O1 [DOXORUBICIN HYDROCHLORIDE] | 2.12
Clc1ccc(-c2cc(-c3ccco3)cc(-c3ccc(Cl)s3)n2)cc1 | 1.08
Cc1ccsc1-c1cc(-c2ccc(Cl)o2)cc(-c2ccco2)n1 | 26.3
Cc1ccsc1-c1cc(-c2ccc(Cl)o2)cc(-c2cccc(Cl)c2)n1 | 26.4

target: T1, DNA topoisomerase 1 (Homo sapiens) (UniProt P11387); assay: Inhibition of human recombinant DNA topoisomerase 1-mediated relaxation of supercoiled pBR322 DNA at 20 uM after 30 mins by agarose gel electrophoresis; details: not given
T1 sequence (whole entry): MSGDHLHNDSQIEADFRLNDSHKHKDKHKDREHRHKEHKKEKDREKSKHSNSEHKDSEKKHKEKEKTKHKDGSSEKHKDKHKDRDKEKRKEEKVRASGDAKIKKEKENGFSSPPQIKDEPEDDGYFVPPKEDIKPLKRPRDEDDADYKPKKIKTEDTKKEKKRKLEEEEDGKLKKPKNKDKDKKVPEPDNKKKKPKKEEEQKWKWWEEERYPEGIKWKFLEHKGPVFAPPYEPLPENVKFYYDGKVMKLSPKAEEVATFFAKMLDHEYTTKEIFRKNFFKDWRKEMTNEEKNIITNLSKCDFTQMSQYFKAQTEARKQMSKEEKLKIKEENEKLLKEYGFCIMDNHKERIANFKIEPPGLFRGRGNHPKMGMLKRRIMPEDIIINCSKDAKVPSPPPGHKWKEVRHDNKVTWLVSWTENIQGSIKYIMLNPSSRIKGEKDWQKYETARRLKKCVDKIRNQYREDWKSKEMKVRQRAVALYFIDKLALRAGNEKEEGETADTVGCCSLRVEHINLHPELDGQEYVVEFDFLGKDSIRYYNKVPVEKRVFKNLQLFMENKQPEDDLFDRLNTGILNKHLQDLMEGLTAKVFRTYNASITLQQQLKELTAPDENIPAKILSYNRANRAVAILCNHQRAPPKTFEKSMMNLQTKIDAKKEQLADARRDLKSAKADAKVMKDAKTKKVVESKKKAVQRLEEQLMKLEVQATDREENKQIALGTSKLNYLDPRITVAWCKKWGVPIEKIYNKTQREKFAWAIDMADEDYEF
Summary of the method: (§3)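 Recombinant human topo I (0.4 units) with 100 ng supercoiled pBR322, 30 min at 37 °C in 10 mM Tris–HCl pH 7.9, 150 mM NaCl, 0.1% BSA, 1 mM spermidine, 5% glycerol. Compounds from 20 mM DMSO stock. Products run on 1% agarose in TAE, 15 V for 7 h, ethidium-stained, bands quantified under UV.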

inhibition | SMILES
inactive | Clc1cccc(-c2cc(-c3ccc(Cl)o3)cc(-c3ccc(Cl)s3)n2)c1
inactive | Cc1ccc(-c2cc(-c3ccc(Cl)o3)cc(-c3ccc(Cl)s3)n2)cc1
inactive | Cc1ccsc1-c1cc(-c2ccc(Cl)o2)cc(-c2cccnc2)n1
inactive | Cc1ccsc1-c1cc(-c2ccc(Cl)o2)cc(-c2ccc(Cl)cc2)n1
42.9% | Clc1ccc(-c2cc(-c3ccco3)cc(-c3ccc(Cl)s3)n2)cc1
inactive | Cc1ccsc1-c1cc(-c2ccc(Cl)o2)cc(-c2ccco2)n1
inactive | Cc1ccsc1-c1cc(-c2ccc(Cl)o2)cc(-c2cccc(Cl)c2)n1

Further lines, the compound ahead of its results:

SMILES | inhibition
Cc1ccsc1-c1cc(-c2ccco2)cc(-c2ccccc2Cl)n1 | inactive
Cc1ccsc1-c1cc(-c2ccoc2)cc(-c2ccco2)n1 | inactive
Cc1ccsc1-c1cc(-c2ccoc2)cc(-c2ccc(Cl)cc2)n1 | 10.6%

target: T1, DNA topoisomerase 1 (Homo sapiens); assay: Inhibition of human recombinant DNA topoisomerase 1-mediated relaxation of supercoiled pBR322 DNA at 100 uM after 30 mins by agarose gel electrophoresis; details: not given; summary of the method: as §3

inhibition [%] | SMILES
13.3 | Clc1cccc(-c2cc(-c3ccc(Cl)o3)cc(-c3ccc(Cl)s3)n2)c1
14.2 | Cc1ccc(-c2cc(-c3ccc(Cl)o3)cc(-c3ccc(Cl)s3)n2)cc1
21.4 | Cc1ccsc1-c1cc(-c2ccc(Cl)o2)cc(-c2cccnc2)n1
5.1 | Cc1ccsc1-c1cc(-c2ccc(Cl)o2)cc(-c2ccc(Cl)cc2)n1
53.1 | Clc1ccc(-c2cc(-c3ccco3)cc(-c3ccc(Cl)s3)n2)cc1
7.8 | Cc1ccsc1-c1cc(-c2ccc(Cl)o2)cc(-c2ccco2)n1
5.9 | Cc1ccsc1-c1cc(-c2ccc(Cl)o2)cc(-c2cccc(Cl)c2)n1

Second part, the compound before the results:

SMILES | inhibition [%]
Cc1ccsc1-c1cc(-c2ccco2)cc(-c2ccccc2Cl)n1 | 2
Cc1ccsc1-c1cc(-c2ccoc2)cc(-c2ccco2)n1 | 5.4
Cc1ccsc1-c1cc(-c2ccoc2)cc(-c2ccc(Cl)cc2)n1 | 85.9

test system: K562; assay: Cytotoxicity against human K562 cells after 4 days by ELISA reader assay; type: functional, cell-based; details: K562, 96 h; summary of the method: as §1

SMILES | IC50 [µM]
Cc1ccsc1-c1cc(-c2ccco2)cc(-c2ccccc2Cl)n1 | 25.4
Clc1cccc(-c2cc(-c3ccc(Cl)o3)cc(-c3ccc(Cl)s3)n2)c1 | 19.6
Cc1ccc(-c2cc(-c3ccc(Cl)o3)cc(-c3ccc(Cl)s3)n2)cc1 | 21.4
Cc1ccsc1-c1cc(-c2ccoc2)cc(-c2ccco2)n1 | 23.3
Cc1ccsc1-c1cc(-c2ccoc2)cc(-c2ccc(Cl)cc2)n1 | 19.6
Cc1ccsc1-c1cc(-c2ccc(Cl)o2)cc(-c2cccnc2)n1 | 12.3
Cc1ccsc1-c1cc(-c2ccc(Cl)o2)cc(-c2ccc(Cl)cc2)n1 | 15.6
COc1cccc2c1C(=O)c1c(O)c3c(c(O)c1C2=O)C[C@@](O)(C(=O)CO)C[C@@H]3O[C@H]1C[C@H](N)[C@H](O)[C@H](C)O1 [DOXORUBICIN HYDROCHLORIDE] | 2.5
Clc1ccc(-c2cc(-c3ccco3)cc(-c3ccc(Cl)s3)n2)cc1 | 10.5
Cc1ccsc1-c1cc(-c2ccc(Cl)o2)cc(-c2ccco2)n1 | 10.6
Cc1ccsc1-c1cc(-c2ccc(Cl)o2)cc(-c2cccc(Cl)c2)n1 | 13.4

target: DNA topoisomerase 2-alpha (Homo sapiens) (UniProt P11388); assay: Inhibition of human DNA topoisomerase 2alpha-mediated relaxation of supercoiled pBR322 DNA at 20 uM after 30 mins by agarose gel electrophoresis; details: not given; summary of the method: as §2

inhibition [%] | SMILES
40.7 | Clc1cccc(-c2cc(-c3ccc(Cl)o3)cc(-c3ccc(Cl)s3)n2)c1
41.1 | Cc1ccc(-c2cc(-c3ccc(Cl)o3)cc(-c3ccc(Cl)s3)n2)cc1
25.5 | Cc1ccsc1-c1cc(-c2ccc(Cl)o2)cc(-c2cccnc2)n1
40.4 | Cc1ccsc1-c1cc(-c2ccc(Cl)o2)cc(-c2ccc(Cl)cc2)n1
48.4 | Clc1ccc(-c2cc(-c3ccco3)cc(-c3ccc(Cl)s3)n2)cc1
30.7 | Cc1ccsc1-c1cc(-c2ccc(Cl)o2)cc(-c2ccco2)n1
35.7 | Cc1ccsc1-c1cc(-c2ccc(Cl)o2)cc(-c2cccc(Cl)c2)n1

Second part, the compound before the results:

SMILES | inhibition [%]
Cc1ccsc1-c1cc(-c2ccco2)cc(-c2ccccc2Cl)n1 | 3.5
Cc1ccsc1-c1cc(-c2ccoc2)cc(-c2ccco2)n1 | 36.4
Cc1ccsc1-c1cc(-c2ccoc2)cc(-c2ccc(Cl)cc2)n1 | 8.1

test system: DU-145; assay: Cytotoxicity against human DU145 cells after 4 days by ELISA reader assay; type: functional, cell-based; details: DU-145, 96 h; summary of the method: as §1

SMILES | IC50 [µM]
CC[C@@]1(O)C(=O)OCc2c1cc1n(c2=O)Cc2cc3ccccc3nc2-1 [CAMPTOTHECIN] | 0.66
Cc1ccsc1-c1cc(-c2ccco2)cc(-c2ccccc2Cl)n1 | 29.9
Clc1cccc(-c2cc(-c3ccc(Cl)o3)cc(-c3ccc(Cl)s3)n2)c1 | 21.6
Cc1ccc(-c2cc(-c3ccc(Cl)o3)cc(-c3ccc(Cl)s3)n2)cc1 | > 50
Cc1ccsc1-c1cc(-c2ccoc2)cc(-c2ccco2)n1 | 30.4
Cc1ccsc1-c1cc(-c2ccoc2)cc(-c2ccc(Cl)cc2)n1 | 20.1
Cc1ccsc1-c1cc(-c2ccc(Cl)o2)cc(-c2cccnc2)n1 | 30.8
Cc1ccsc1-c1cc(-c2ccc(Cl)o2)cc(-c2ccc(Cl)cc2)n1 | 21.9
COc1cccc2c1C(=O)c1c(O)c3c(c(O)c1C2=O)C[C@@](O)(C(=O)CO)C[C@@H]3O[C@H]1C[C@H](N)[C@H](O)[C@H](C)O1 [DOXORUBICIN HYDROCHLORIDE] | 1.5
Clc1ccc(-c2cc(-c3ccco3)cc(-c3ccc(Cl)s3)n2)cc1 | 14.8
Cc1ccsc1-c1cc(-c2ccc(Cl)o2)cc(-c2ccco2)n1 | 27.3
Cc1ccsc1-c1cc(-c2ccc(Cl)o2)cc(-c2cccc(Cl)c2)n1 | 20.5
